# Tests used:
# MAGL = molecular target: T1, MAGL (Rattus norvegicus, UniProt Q8R431); experiment: competitive ABPP of brain from KML29-treated rats; type: in vivo; details: Wistar rats, 40 mg kg^−1 i.p., 4 h
# T1 sequence (Q8R431 1-303): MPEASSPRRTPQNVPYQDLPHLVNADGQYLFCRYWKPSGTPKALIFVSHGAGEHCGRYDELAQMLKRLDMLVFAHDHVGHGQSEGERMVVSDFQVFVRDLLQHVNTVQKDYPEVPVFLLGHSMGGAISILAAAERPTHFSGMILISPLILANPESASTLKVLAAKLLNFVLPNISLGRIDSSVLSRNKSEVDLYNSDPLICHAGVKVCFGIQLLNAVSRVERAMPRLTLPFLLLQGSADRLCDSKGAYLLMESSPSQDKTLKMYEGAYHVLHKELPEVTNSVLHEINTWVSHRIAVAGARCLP
# In short: (§1)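 Wistar rats were injected i.p. with the test compound (1–40 mg kg−1) or vehicle. Vehicle was saline:emulphor:ethanol 18:1:1, with prolonged sonication and mild heating to dissolve. Rats were killed at 4 h. Brain, liver, lung and spleen proteomes were labelled with FP-Rh, separated by SDS-PAGE and scanned for in-gel fluorescence. Inhibition was scored as reduced probe labelling. n = 3 rats/group.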
# ABHD6 [1] = molecular target: T2, ABHD6 (Mus musculus, UniProt Q8R2Y0); experiment: competitive ABPP, mouse brain membrane proteome; type: biochemical; details: mouse brain serine hydrolase activities, full ABPP gel
# T2 sequence (Q8R2Y0 1-336): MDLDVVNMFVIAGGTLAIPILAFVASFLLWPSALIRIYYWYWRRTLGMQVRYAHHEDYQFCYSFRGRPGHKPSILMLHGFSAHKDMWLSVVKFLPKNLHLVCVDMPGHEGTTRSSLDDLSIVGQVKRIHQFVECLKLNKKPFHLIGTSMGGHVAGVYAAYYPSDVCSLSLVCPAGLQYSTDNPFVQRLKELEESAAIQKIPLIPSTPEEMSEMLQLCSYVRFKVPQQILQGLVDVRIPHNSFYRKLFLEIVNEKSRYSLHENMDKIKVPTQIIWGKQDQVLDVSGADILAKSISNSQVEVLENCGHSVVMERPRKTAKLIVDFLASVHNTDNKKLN
# In short: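 Brain (mouse or rat) or mouse lung proteomes were preincubated with the test compound, then treated with the serine hydrolase probe FP-Rh. Samples were separated by SDS-PAGE and read by in-gel fluorescence scanning. Inhibition was taken as reduced FP-Rh labelling of MAGL, ABHD6, FAAH or CES bands, and IC50 values were calculated from quantified gel bands. Three independent experiments.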
# ABHD6 [2] = molecular target: T3, ABHD6 (Rattus norvegicus, UniProt Q5XI64); experiment: competitive ABPP of brain from KML29-treated rats; type: in vivo; details: Wistar rats, 1–40 mg kg^−1 i.p., 4 h
# T3 sequence (Q5XI64 1-337): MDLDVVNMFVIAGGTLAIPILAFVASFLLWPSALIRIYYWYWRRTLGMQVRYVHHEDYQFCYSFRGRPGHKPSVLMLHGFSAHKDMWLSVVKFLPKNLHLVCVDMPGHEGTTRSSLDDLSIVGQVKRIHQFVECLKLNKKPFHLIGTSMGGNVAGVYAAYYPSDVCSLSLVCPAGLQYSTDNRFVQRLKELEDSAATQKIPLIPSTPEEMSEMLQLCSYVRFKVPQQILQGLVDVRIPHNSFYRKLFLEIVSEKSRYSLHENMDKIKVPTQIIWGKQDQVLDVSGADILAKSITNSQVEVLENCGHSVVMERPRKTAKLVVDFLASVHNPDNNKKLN
# In short: as §1
# FAAH = molecular target: T4, FAAH (Mus musculus, UniProt O08914); experiment: competitive ABPP of brain from inhibitor-treated mice; type: in vivo
# T4 sequence (O08914 1-579): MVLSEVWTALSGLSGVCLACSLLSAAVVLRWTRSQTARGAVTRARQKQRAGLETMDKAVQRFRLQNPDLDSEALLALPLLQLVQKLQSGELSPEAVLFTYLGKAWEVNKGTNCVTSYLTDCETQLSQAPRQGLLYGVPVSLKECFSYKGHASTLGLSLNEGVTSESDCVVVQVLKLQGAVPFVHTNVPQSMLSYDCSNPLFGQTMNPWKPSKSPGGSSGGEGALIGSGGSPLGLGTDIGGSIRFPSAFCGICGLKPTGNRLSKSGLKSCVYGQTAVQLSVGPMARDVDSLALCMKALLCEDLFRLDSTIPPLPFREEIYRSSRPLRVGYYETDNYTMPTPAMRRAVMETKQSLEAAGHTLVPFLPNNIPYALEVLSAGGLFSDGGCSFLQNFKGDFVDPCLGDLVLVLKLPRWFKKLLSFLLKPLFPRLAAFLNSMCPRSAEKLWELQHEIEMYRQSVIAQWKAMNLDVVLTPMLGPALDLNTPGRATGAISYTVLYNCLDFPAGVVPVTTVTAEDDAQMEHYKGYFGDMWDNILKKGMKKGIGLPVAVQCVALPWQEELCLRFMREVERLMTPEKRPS
compound,measurement,setting,value
O=C(OC(C(F)(F)F)C(F)(F)F)N1CCC(C(O)(c2ccc3c(c2)OCO3)c2ccc3c(c2)OCO3)CC1 [KML29],inhibition of brain MAGL,MAGL,> 90%
same,concentrations with inhibition of ABHD6,ABHD6 [1],> 1 µM
same,cross-reactivity with brain ABHD6,ABHD6 [2],without any detectable cross-reactivity
same,"brain FAAH inhibition, chronic dosing","FAAH; 40 mg kg^−1 p.o., six days",selectively inhibited MAGL without any effect on FAAH
same,selectivity over brain FAAH,"FAAH; all doses tested 1–40 mg kg^−1 p.o., 4 h",complete selectivity over FAAH
same,selectivity for MAGL over FAAH during time course,"FAAH; single oral dose 20 mg kg^−1, 24 h time course",complete selectivity for MAGL over FAAH

# Reference: paper PMC3361572 (Chemistry & biology, 2012)
